Results: ChEMBL document CHEMBL1155895, “(9S)-9-(2-hydroxy-4,4-dimethyl-6-oxo-1-cyclohexen-1-yl)-3,3-dimethyl-2,3,4,9-tetrahydro-1H-xanthen-1-one, a selective and orally active neuropeptide Y Y5 receptor antagonist” (J Med Chem, 2008)

Key:
[1] = target: T1, Neuropeptide Y receptor type 5 (Homo sapiens, UniProt Q15761); experiment: Displacement of [125I]PYY from human recombinant neuropeptide Y5 receptor expressed in thymidine kinase deficient […]; format: cell-based
T1 sequence (Q15761 whole entry): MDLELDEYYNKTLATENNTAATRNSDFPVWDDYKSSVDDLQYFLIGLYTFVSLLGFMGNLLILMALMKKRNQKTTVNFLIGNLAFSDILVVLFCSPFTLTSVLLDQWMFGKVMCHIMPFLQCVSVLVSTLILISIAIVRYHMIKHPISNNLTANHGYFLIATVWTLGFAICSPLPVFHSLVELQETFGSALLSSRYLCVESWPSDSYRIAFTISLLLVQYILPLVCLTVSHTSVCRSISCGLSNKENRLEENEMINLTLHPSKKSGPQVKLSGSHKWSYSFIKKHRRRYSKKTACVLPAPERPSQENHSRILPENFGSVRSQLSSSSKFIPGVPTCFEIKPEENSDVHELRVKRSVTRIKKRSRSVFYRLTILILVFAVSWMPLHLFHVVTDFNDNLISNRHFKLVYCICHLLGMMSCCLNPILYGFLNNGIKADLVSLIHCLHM

[2] = target: T1, Neuropeptide Y receptor type 5; experiment: Antagonist activity at human recombinant neuropeptide Y5 receptor expressed in CHO cells coexpressing Gqi5 assessed as inhibition of neuropeptide Y-induced increase in intracellular calcium concentration; format: functional, cell-based
Method in brief: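 Human recombinant Y5 receptor co-expressed with Gqi5 in CHO cells. Cells stimulated with 100 nM NPY. Antagonism read as inhibition of the NPY-evoked intracellular Ca2+ rise, reported as IC50.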

[3] = target: T2, Neuropeptide Y receptor type 1 (Homo sapiens, UniProt P25929); experiment: Inhibition of human neuropeptide Y1 receptor
T2 sequence (P25929 whole entry): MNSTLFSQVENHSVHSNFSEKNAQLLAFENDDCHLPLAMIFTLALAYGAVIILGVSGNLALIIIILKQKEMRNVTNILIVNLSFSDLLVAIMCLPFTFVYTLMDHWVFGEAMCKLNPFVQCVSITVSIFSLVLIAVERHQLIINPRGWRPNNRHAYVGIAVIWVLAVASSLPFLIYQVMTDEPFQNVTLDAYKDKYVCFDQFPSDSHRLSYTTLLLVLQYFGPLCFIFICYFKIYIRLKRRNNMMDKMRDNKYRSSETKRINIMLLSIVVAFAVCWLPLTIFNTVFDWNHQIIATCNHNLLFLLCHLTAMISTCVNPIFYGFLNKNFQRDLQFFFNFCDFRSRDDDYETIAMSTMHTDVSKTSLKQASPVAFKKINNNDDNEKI

[4] = target: T3, Neuropeptide Y receptor type 2 (Homo sapiens, UniProt P49146); experiment: Inhibition of human neuropeptide Y2 receptor
T3 sequence (P49146 whole entry): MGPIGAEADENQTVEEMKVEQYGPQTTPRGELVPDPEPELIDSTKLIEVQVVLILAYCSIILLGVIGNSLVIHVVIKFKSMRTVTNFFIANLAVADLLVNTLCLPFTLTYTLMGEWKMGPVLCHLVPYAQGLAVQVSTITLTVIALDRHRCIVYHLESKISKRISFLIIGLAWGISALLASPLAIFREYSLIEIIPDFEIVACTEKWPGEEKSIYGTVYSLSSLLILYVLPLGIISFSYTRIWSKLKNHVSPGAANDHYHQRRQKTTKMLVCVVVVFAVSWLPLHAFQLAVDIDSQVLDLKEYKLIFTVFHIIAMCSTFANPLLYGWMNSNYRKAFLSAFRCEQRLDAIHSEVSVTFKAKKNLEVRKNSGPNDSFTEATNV

[5] = target: Neuropeptide Y receptor type 4 (Homo sapiens, UniProt P50391); experiment: Inhibition of human neuropeptide Y4 receptor
Neuropeptide Y receptor type 4, sequence (P50391 whole entry): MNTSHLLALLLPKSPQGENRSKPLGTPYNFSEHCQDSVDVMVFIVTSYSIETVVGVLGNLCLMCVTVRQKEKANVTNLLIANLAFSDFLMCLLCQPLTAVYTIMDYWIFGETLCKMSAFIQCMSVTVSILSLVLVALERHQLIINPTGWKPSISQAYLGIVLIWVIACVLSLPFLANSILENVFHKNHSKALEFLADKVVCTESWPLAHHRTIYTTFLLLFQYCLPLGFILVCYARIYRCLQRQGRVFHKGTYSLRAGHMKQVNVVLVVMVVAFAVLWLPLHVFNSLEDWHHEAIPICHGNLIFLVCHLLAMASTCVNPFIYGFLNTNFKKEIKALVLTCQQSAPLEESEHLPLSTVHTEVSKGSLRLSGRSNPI

[6] = Tmax in Sprague-Dawley rat at 10 mg/kg, po; format: ADME, organism-based; design: dose 10 mg/kg, route oral; conditions: in vivo
Method in brief: (§1)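 SD rats dosed orally with 10 mg/kg, as either the single enantiomer or the racemate; n = 3 animals per dose. Plasma levels of both enantiomers followed over time to build concentration–time profiles, from which PK parameters were taken.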

[7] = Cmax in Sprague-Dawley rat at 10 mg/kg, po; format: ADME, organism-based; design: dose 10 mg/kg, route oral; conditions: in vivo; method in brief: as §1
[8] = Half life in Sprague-Dawley rat at 10 mg/kg, po; format: ADME, organism-based; design: dose 10 mg/kg, route oral; conditions: in vivo; method in brief: as §1
Mus musculus [9] = experiment: Toxicity in ICR mouse assessed as gross behavioral adverse effects at 150 mg/kg, po; format: organism-based; design: dose 150 mg/kg, route oral; conditions: in vivo
Method in brief: (§2)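 Mice were given a single oral dose of 150 mg/kg and observed for gross behaviour. The scored signs were psychomotor activity, motor activity, muscle tone, CNS excitation, autonomic responses and reflexes. Deaths were recorded at any time after dosing. This was run as a gross-behaviour screen before the in vivo efficacy studies.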

Mus musculus [10] = experiment: Toxicity in ICR mouse assessed as mortality at 150 mg/kg, po; format: organism-based; design: dose 150 mg/kg, route oral; conditions: in vivo; method in brief: as §2
Rattus norvegicus = experiment: Inhibition of D-Trp34-NPY-induced food intake in po dosed Sprague-Dawley rat; format: functional, organism-based
[11] = Fraction unbound in Sprague-Dawley rat plasma at 10 mg/kg, po; format: ADME, organism-based; design: dose 10 mg/kg, route oral
[12] = Ratio of drug level in brain to plasma in Sprague-Dawley rat at 10 mg/kg, po; format: ADME, organism-based; design: dose 10 mg/kg, route oral

| Ki [1] | IC50 [2] | Structure (SMILES) | also measured |
| --- | --- | --- | --- |
| 81 nM |  | CC1(C)CC(=O)C(C2C3=C(CC(C)(C)CC3=O)Oc3ccc(F)cc32)=C(O)C1 (configuration not stated) |  |
| 29 nM | 63 nM | CC1(C)CC(=O)C(C2C3=C(CC(C)(C)CC3=O)Oc3cc(F)ccc32)=C(O)C1 (configuration not stated) |  |
| 36 nM | 111 nM | Cc1ccc2c(c1)OC1=C(C(=O)CC(C)(C)C1)C2C1=C(O)CC(C)(C)CC1=O (configuration not stated) |  |
| 34 nM | 82 nM | CC1(C)CC(=O)C(C2C3=C(CC(C)(C)CC3=O)Oc3cc(Cl)ccc32)=C(O)C1 (configuration not stated) |  |
| 197 nM |  | CC1(C)CC(=O)C(C2C3=C(CC(C)(C)CC3=O)Oc3ccc(Cl)cc32)=C(O)C1 (configuration not stated) |  |
| 71 nM |  | CC1(C)CC(=O)C(C2C3=C(CC(C)(C)CC3=O)Oc3c(Cl)cccc32)=C(O)C1 (configuration not stated) |  |
| 14 nM | 34 nM | CC1(C)CC(=O)C([C@H]2C3=C(CC(C)(C)CC3=O)Oc3ccccc32)=C(O)C1 | Tmax [6]: 0.5 h; Cmax [7]: 2500 nM; half-life [8]: 2.7 h; fraction unbound [11]: 0.27; Kp [12]: 0.34; Activity (Rattus norvegicus): Dose-dependent effect |
| 2170 nM |  | COc1cccc2c1OC1=C(C(=O)CC(C)(C)C1)C2C1=C(O)CC(C)(C)CC1=O (configuration not stated) |  |
| > 1000 nM | 343 nM | CC1(C)CC(=O)C([C@@H]2C3=C(CC(C)(C)CC3=O)Oc3ccccc32)=C(O)C1 | fraction unbound [11]: 0.1; Kp [12]: 0.1 |
| 36 nM | 81 nM | CC1(C)CC(=O)C(C2C3=C(CC(C)(C)CC3=O)Oc3cc(Br)ccc32)=C(O)C1 (configuration not stated) |  |
| 34 nM | 73 nM | CC1(C)CC(=O)C(C2C3=C(CC(C)(C)CC3=O)Oc3c(F)cccc32)=C(O)C1 (configuration not stated) |  |
| > 1000 nM |  | COc1cccc2c1C(C1=C(O)CC(C)(C)CC1=O)C1=C(CC(C)(C)CC1=O)O2 (configuration not stated) |  |

Continued, compound first:

| Structure (SMILES) | Ki [1] | IC50 [2] | also measured |
| --- | --- | --- | --- |
| O=C1CCCC(O)=C1C1C2=C(CCCC2=O)Oc2ccccc21 (configuration not stated) | > 1000 nM |  |  |
| CCc1ccc2c(c1)OC1=C(C(=O)CC(C)(C)C1)C2C1=C(O)CC(C)(C)CC1=O (configuration not stated) | 41 nM |  |  |
| CC1(C)CC(=O)C(C2C3=C(CC(C)(C)CC3=O)Oc3ccccc32)=C(O)C1 (racemic) | 33 nM | 61 nM | IC50 [3]: > 10000 nM; IC50 [4]: > 10000 nM; IC50 [5]: > 10000 nM; Tmax [6]: 1 h; Cmax [7]: 2400 nM; half-life [8]: 5.2 h; Activity (Mus musculus [9]): Non-toxic; Activity (Mus musculus [10]): Non-toxic; Activity (Rattus norvegicus): Dose-dependent effect |
| COc1ccc2c(c1)C(C1=C(O)CC(C)(C)CC1=O)C1=C(CC(C)(C)CC1=O)O2 (configuration not stated) | 590 nM |  |  |
| O=C1CC2(CCCCC2)CC(O)=C1C1C2=C(CC3(CCCCC3)CC2=O)Oc2ccccc21 (configuration not stated) | 24 nM | 109 nM |  |
| O=C1CC2(CCC2)CC(O)=C1C1C2=C(CC3(CCC3)CC2=O)Oc2ccccc21 (configuration not stated) | 14 nM | 45 nM |  |
| CCC1(CC)CC(=O)C(C2C3=C(CC(CC)(CC)CC3=O)Oc3ccccc32)=C(O)C1 (configuration not stated) | 20 nM | 90 nM |  |
| CCOc1ccc2c(c1)OC1=C(C(=O)CC(C)(C)C1)C2C1=C(O)CC(C)(C)CC1=O (configuration not stated) | 833 nM |  |  |
| CC1CC(=O)C(C2C3=C(CC(C)CC3=O)Oc3ccccc32)=C(O)C1 (configuration not stated) | 193 nM |  |  |
| COc1ccc2c(c1)OC1=C(C(=O)CC(C)(C)C1)C2C1=C(O)CC(C)(C)CC1=O (configuration not stated) | 93 nM |  |  |
| O=C1CC2(CCCC2)CC(O)=C1C1C2=C(CC3(CCCC3)CC2=O)Oc2ccccc21 (configuration not stated) | 17 nM | 58 nM |  |
